In ChEMBL document CHEMBL5104168, “Design, synthesis, and antitumor study of a series of novel 1-Oxa-4-azaspironenone derivatives” (Bioorg Med Chem Lett, 2022):

test system: MDA-MB-231; experiment: Induction of cell cycle arrest in human MDA-MB-231 cells assessed as accumulation of cells at G2 phase at 10 uM (reference value: 16.5 %); format: functional; details: not given

Structure (SMILES) | Activity [%]
O=C1C=CC2(OCC(=O)N2Cc2ccc(Cl)cc2)C2CC12 (configuration not stated) | 27.16
COc1ccc(/C=C\c2cc(OC)c(OC)c(OC)c2)cc1O [COMBRETASTATIN A4] | 57.38

test system: MDA-MB-231; experiment: Induction of apoptosis in human MDA-MB-231 cells assessed as late apoptotic cells at 10 uM by Annexin V-FITC/propidium iodide staining based flow cytometric analysis (reference value: 1.02 %); format: functional; details: not given
How it was run: (§1)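 MDA-MB-231 cells were cultured with compound at 10 μM. DMSO-treated cells served as the vehicle control and combretastatin A4 (10 μM) as the positive control. Cells were double-labelled with Annexin V-FITC and propidium iodide and analysed by flow cytometry. Population percentages were read from the quadrants: early-apoptotic, late-apoptotic and dead cells. Incubation time was not given.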

Structure (SMILES) | Activity [%]
O=C1C=CC2(OCC(=O)N2Cc2ccc(Cl)cc2)C2CC12 (configuration not stated) | 3
COc1ccc(/C=C\c2cc(OC)c(OC)c(OC)c2)cc1O [COMBRETASTATIN A4] | 4.81

test system: MDA-MB-231; experiment: Induction of apoptosis in human MDA-MB-231 cells assessed as dead cells at 10 uM by Annexin V-FITC/propidium iodide staining based flow cytometric analysis (reference value: 0.68 %); format: functional; details: not given; how it was run: as §1

Structure (SMILES) | Activity [%]
O=C1C=CC2(OCC(=O)N2Cc2ccc(Cl)cc2)C2CC12 (configuration not stated) | 0.72
COc1ccc(/C=C\c2cc(OC)c(OC)c(OC)c2)cc1O [COMBRETASTATIN A4] | 0.35

test system: MDA-MB-231; experiment: Induction of cell cycle arrest in human MDA-MB-231 cells assessed as accumulation of cells at S phase at 10 uM (reference value: 21.17 %); format: functional; details: not given

Structure (SMILES) | Activity [%]
O=C1C=CC2(OCC(=O)N2Cc2ccc(Cl)cc2)C2CC12 (configuration not stated) | 19.28
COc1ccc(/C=C\c2cc(OC)c(OC)c(OC)c2)cc1O [COMBRETASTATIN A4] | 32.46

test system: A549; experiment: Anticancer activity against human A549 cells assessed as inhibition of cell proliferation; format: functional, cell-based; details: not given

Structure (SMILES) | IC50 [nM]
CCSC1CC(=O)CC(SCC)C12OCC(=O)N2Cc1ccc(C)cc1 (configuration not stated) | 2300
O=C1C=CC2(OCC(=O)N2Cc2ccc(Cl)cc2)C2CC12 (configuration not stated) | 6060
COC(=O)C(C(=O)OC)C1CC(=O)C=CC12OCC(=O)N2Cc1ccc(Br)cc1 (configuration not stated) | 2550
COC(=O)C(C(=O)OC)C1CC(=O)C=CC12OCC(=O)N2Cc1ccc(C)cc1 (configuration not stated) | 9250
CCSC1CC(=O)CC(SCC)C12OCC(=O)N2Cc1ccc(Cl)cc1 (configuration not stated) | > 10000
O=C1C=CC2(OCC(=O)N2Cc2ccc(Br)cc2)C2CC12 (configuration not stated) | 6090
CCSC1=CC(=O)CC(SCC)C12OCC(=O)N2Cc1c(Cl)cccc1Cl (configuration not stated) | 9270
O=C1C=CC2(OCC(=O)N2Cc2ccc([N+](=O)[O-])cc2)C2CC12 (configuration not stated) | > 10000
O=C1C=CC2(OCC(=O)N2Cc2ccccc2Cl)C2CC12 (configuration not stated) | 660
COC(=O)C(C(=O)OC)C1CC(=O)C=CC12OCC(=O)N2Cc1ccc(Cl)cc1 (configuration not stated) | 9980
O=C1C=CC2(OCC(=O)N2Cc2c(Cl)cccc2Cl)C2CC12 (configuration not stated) | 8830
COC(=O)C(C(=O)OC)C1CC(=O)C=CC12OCC(=O)N2Cc1cccc(Cl)c1 (configuration not stated) | 260

Continued, values first:

IC50 [nM] | Structure (SMILES)
260 | Cc1ccc(CN2C(=O)COC23C=CC(=O)C=C3)cc1
810 | O=C1C=CC2(C=C1)OCC(=O)N2Cc1ccc([N+](=O)[O-])cc1
1290 | O=C1C=CC2(C=C1)OCC(=O)N2Cc1ccc(Cl)cc1
> 10000 | O=C1C=CC2(OCC(=O)N2Cc2cccc(Cl)c2)C2CC12 (configuration not stated)
4950 | O=C1C=CC2(C=C1)OCC(=O)N2Cc1c(Cl)cccc1Cl
1050 | O=C1C=CC2(C=C1)OCC(=O)N2Cc1ccccc1Cl
190 | O=C1C=CC2(C=C1)OCC(=O)N2Cc1ccc(Br)cc1
3010 | O=C1C=CC2(C=C1)OCC(=O)N2Cc1cccc(Cl)c1

test system: not listed separately; experiment: Cytotoxicity against HUVEC cells assessed as inhibition of cell growth; details: human

Structure (SMILES) | IC50 [nM]
O=C1C=CC2(C=C1)OCC(=O)N2Cc1ccc(Cl)cc1 | 44600
O=C1C=CC2(OCC(=O)N2Cc2ccc(Cl)cc2)C2CC12 (configuration not stated) | 83600

test system: MDA-MB-231; experiment: Induction of cell cycle arrest in human MDA-MB-231 cells assessed as accumulation of cells at G1 phase at 10 uM (reference value: 61.33 %); format: functional; details: not given

Structure (SMILES) | Activity [%]
O=C1C=CC2(OCC(=O)N2Cc2ccc(Cl)cc2)C2CC12 (configuration not stated) | 53.57
COc1ccc(/C=C\c2cc(OC)c(OC)c(OC)c2)cc1O [COMBRETASTATIN A4] | 10.16

test system: MDA-MB-231; experiment: Anticancer activity against human MDA-MB-231 cells assessed as inhibition of cell proliferation; format: functional, cell-based; details: not given

Structure (SMILES) | IC50 [nM]
CCSC1CC(=O)CC(SCC)C12OCC(=O)N2Cc1ccc(C)cc1 (configuration not stated) | 1360
O=C1C=CC2(OCC(=O)N2Cc2ccc(Cl)cc2)C2CC12 (configuration not stated) | 100
COC(=O)C(C(=O)OC)C1CC(=O)C=CC12OCC(=O)N2Cc1ccc(Br)cc1 (configuration not stated) | 1230
COC(=O)C(C(=O)OC)C1CC(=O)C=CC12OCC(=O)N2Cc1ccc(C)cc1 (configuration not stated) | 340
CCSC1CC(=O)CC(SCC)C12OCC(=O)N2Cc1ccc(Cl)cc1 (configuration not stated) | 260
O=C1C=CC2(OCC(=O)N2Cc2ccc(Br)cc2)C2CC12 (configuration not stated) | 1120
CCSC1=CC(=O)CC(SCC)C12OCC(=O)N2Cc1c(Cl)cccc1Cl (configuration not stated) | 120
O=C1C=CC2(OCC(=O)N2Cc2ccc([N+](=O)[O-])cc2)C2CC12 (configuration not stated) | 1200
O=C1C=CC2(OCC(=O)N2Cc2ccccc2Cl)C2CC12 (configuration not stated) | 420
COC(=O)C(C(=O)OC)C1CC(=O)C=CC12OCC(=O)N2Cc1ccc(Cl)cc1 (configuration not stated) | 380
O=C1C=CC2(OCC(=O)N2Cc2c(Cl)cccc2Cl)C2CC12 (configuration not stated) | 5520
COC(=O)C(C(=O)OC)C1CC(=O)C=CC12OCC(=O)N2Cc1cccc(Cl)c1 (configuration not stated) | 250

Next, values leading:

IC50 [nM] | Structure (SMILES)
100 | Cc1ccc(CN2C(=O)COC23C=CC(=O)C=C3)cc1
210 | O=C1C=CC2(C=C1)OCC(=O)N2Cc1ccc([N+](=O)[O-])cc1
110 | O=C1C=CC2(C=C1)OCC(=O)N2Cc1ccc(Cl)cc1
460 | O=C1C=CC2(OCC(=O)N2Cc2cccc(Cl)c2)C2CC12 (configuration not stated)
120 | O=C1C=CC2(C=C1)OCC(=O)N2Cc1c(Cl)cccc1Cl
70 | O=C1C=CC2(C=C1)OCC(=O)N2Cc1ccccc1Cl
80 | O=C1C=CC2(C=C1)OCC(=O)N2Cc1ccc(Br)cc1
110 | O=C1C=CC2(C=C1)OCC(=O)N2Cc1cccc(Cl)c1

test system: HeLa; experiment: Anticancer activity against human HeLa cells assessed as inhibition of cell proliferation; format: functional, cell-based; details: not given

Structure (SMILES) | IC50 [nM]
CCSC1CC(=O)CC(SCC)C12OCC(=O)N2Cc1ccc(C)cc1 (configuration not stated) | 2410
O=C1C=CC2(OCC(=O)N2Cc2ccc(Cl)cc2)C2CC12 (configuration not stated) | > 10000
COC(=O)C(C(=O)OC)C1CC(=O)C=CC12OCC(=O)N2Cc1ccc(Br)cc1 (configuration not stated) | 1060
COC(=O)C(C(=O)OC)C1CC(=O)C=CC12OCC(=O)N2Cc1ccc(C)cc1 (configuration not stated) | 410
CCSC1CC(=O)CC(SCC)C12OCC(=O)N2Cc1ccc(Cl)cc1 (configuration not stated) | 3920
O=C1C=CC2(OCC(=O)N2Cc2ccc(Br)cc2)C2CC12 (configuration not stated) | > 10000
CCSC1=CC(=O)CC(SCC)C12OCC(=O)N2Cc1c(Cl)cccc1Cl (configuration not stated) | 210
O=C1C=CC2(OCC(=O)N2Cc2ccc([N+](=O)[O-])cc2)C2CC12 (configuration not stated) | 3860
O=C1C=CC2(OCC(=O)N2Cc2ccccc2Cl)C2CC12 (configuration not stated) | > 10000
COC(=O)C(C(=O)OC)C1CC(=O)C=CC12OCC(=O)N2Cc1ccc(Cl)cc1 (configuration not stated) | 180
O=C1C=CC2(OCC(=O)N2Cc2c(Cl)cccc2Cl)C2CC12 (configuration not stated) | 1760
COC(=O)C(C(=O)OC)C1CC(=O)C=CC12OCC(=O)N2Cc1cccc(Cl)c1 (configuration not stated) | 340
Cn1c(CCCC(=O)O)nc2cc(N(CCCl)CCCl)ccc21 [BENDAMUSTINE] | > 20000

The remaining lines, values ahead:

IC50 [nM] | Structure (SMILES)
200 | Cc1ccc(CN2C(=O)COC23C=CC(=O)C=C3)cc1
270 | O=C1C=CC2(C=C1)OCC(=O)N2Cc1ccc([N+](=O)[O-])cc1
410 | O=C1C=CC2(C=C1)OCC(=O)N2Cc1ccc(Cl)cc1
1730 | O=C1C=CC2(OCC(=O)N2Cc2cccc(Cl)c2)C2CC12 (configuration not stated)
290 | O=C1C=CC2(C=C1)OCC(=O)N2Cc1c(Cl)cccc1Cl
360 | O=C1C=CC2(C=C1)OCC(=O)N2Cc1ccccc1Cl
150 | O=C1C=CC2(C=C1)OCC(=O)N2Cc1ccc(Br)cc1
370 | O=C1C=CC2(C=C1)OCC(=O)N2Cc1cccc(Cl)c1

test system: MDA-MB-231; experiment: Induction of apoptosis in human MDA-MB-231 cells assessed as early apoptotic cells at 10 uM by Annexin V-FITC/propidium iodide staining based flow cytometric analysis (reference value: 4.66 %); format: functional; details: not given; how it was run: as §1

Structure (SMILES) | Activity [%]
O=C1C=CC2(OCC(=O)N2Cc2ccc(Cl)cc2)C2CC12 (configuration not stated) | 10.9
COc1ccc(/C=C\c2cc(OC)c(OC)c(OC)c2)cc1O [COMBRETASTATIN A4] | 17.2

test system: MDA-MB-231; experiment: Induction of apoptosis in human MDA-MB-231 cells assessed as viable cells at 10 uM by Annexin V-FITC/propidium iodide staining based flow cytometric analysis (reference value: 93.6 %); format: functional; details: read-out: Activity

Structure (SMILES) | viability at 10 µM [%]
O=C1C=CC2(OCC(=O)N2Cc2ccc(Cl)cc2)C2CC12 (configuration not stated) | 85.4
COc1ccc(/C=C\c2cc(OC)c(OC)c(OC)c2)cc1O [COMBRETASTATIN A4] | 77.7
